Test results taken from ChEMBL document CHEMBL5143611, “Antillatoxin-Stimulated Neurite Outgrowth Involves the Brain-Derived Neurotrophic Factor (BDNF) - Tropomyosin Related Kinase B (TrkB) Signaling Pathway” (J Nat Prod, 2022).
Calls of active or inactive are those of the source. The calls are words filed in the database; no cut-off is given here.

Columns and labels:
Cerebral cortex neuron [1] = experiment: Induction of BDNF release in Swiss Webster mouse immature cerebrocortical neuron assessed as increase in BDNF release at 100 to 3000 nM incubated for 4 days by sandwich ELISA method; assay type: functional, cell-based; settings: dose 100-3000 nM, time 4.0 day
Method in brief: (§1)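 In situ sandwich ELISA. Plates coated overnight at 4 °C with anti-BDNF capture antibody, then blocked. Immature cortical neurons plated directly in the wells with BDNF standards and treated from 3 h after plating; 50 mM KCl served as comparator. After 4 days cells were washed off with TBST, and bound BDNF was detected with a polyclonal antibody for 2 h at RT.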

Cerebral cortex neuron [2] = experiment: Induction of glutamate release in Swiss Webster mouse immature cerebrocortical neuron assessed as increase in glutamate release at 30 to 100 nM incubated for 2 hrs by HPLC based fluorescence method; assay type: functional, cell-based; settings: dose 30-100 nM
Method in brief: (§2)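 Cortical neurons at 5 DIV in 96-well plates. Medium saved and cells washed in Locke's buffer, pH 7.4. Exposure in that buffer for 2 h at 22 °C, then three washes and return to the saved medium for 22 h at 37 °C. Medium then collected, derivatized with o-phthaldialdehyde and analysed by HPLC with fluorescence detection.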

[3] = Induction of glutamate release in Swiss Webster mouse immature cerebrocortical neuron assessed as increase in glutamate release at 30 nM incubated for 2 hrs by HPLC based fluorescence method; assay type: functional, Cerebral cortex neuron; method in brief: as §2
[4] = molecular target: BDNF/NT-3 growth factors receptor (Mus musculus) (UniProt P15209); experiment: Activation of TrkB receptor in Swiss Webster mouse immature cerebrocortical neuron assessed as phosphorylation of TrkB at Tyr516 residue at 30 nM incubated for 30 mins by western blot analysis; assay type: cell-based; settings: filed as activator
Method in brief: (§3)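 DIV-1 cortical neurons in six-well plates exposed to 30 nM for 30 min at 37 °C. Where antagonists were used, 15 min preincubation. Exposure stopped on ice, cells washed in cold PBS and lysed 30 min at 4 °C. Protein measured by Bradford. Equal protein run on 10% SDS-PAGE, blotted to PVDF, probed with specific antibodies, ECL detection.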

[5] = Induction of aspartate release in Swiss Webster mouse immature cerebrocortical neuron assessed as increase in aspartate concentration at 100 nM incubated for 2 hrs by HPLC based fluorescence method; assay type: functional, Cerebral cortex neuron; method in brief: as §2
[6] = Induction of glutamate release in Swiss Webster mouse immature cerebrocortical neuron assessed as increase in glutamate release at 100 nM incubated for 2 hrs by HPLC based fluorescence method; assay type: functional, Cerebral cortex neuron; method in brief: as §2
[7] = (§4) Induction of BDNF release in Swiss Webster mouse immature cerebrocortical neuron assessed as increase in BDNF release incubated for 4 days by sandwich ELISA method; assay type: functional, cell-based; settings: Cerebral cortex neuron, 96 h; method in brief: as §1
Cerebral cortex neuron [8] = experiment: as §4; assay type: functional, cell-based; settings: time 4.0 day, DDE = dose-dependent effect; method in brief: as §1
Cerebral cortex neuron [9] = experiment: Induction of BDNF release in Swiss Webster mouse immature cerebrocortical neuron assessed as increase in BDNF synthesis at 30 nM incubated for 30 mins by western blot analysis; assay type: functional, cell-based; method in brief: as §3
[10] = molecular target: Serine/threonine-protein kinase mTOR (Mus musculus) (UniProt Q9JLN9); experiment: Activation of mTOR signalling pathway in Swiss Webster mouse immature cerebrocortical neuron assessed as increase in mTOR phosphorylation at Ser2448 at […] incubated for 3 hrs by western blot analysis; assay type: cell-based; settings: filed as activator
[11] = Induction of aspartate release in Swiss Webster mouse immature cerebrocortical neuron assessed as increase in aspartate concentration at 30 nM incubated for 2 hrs by HPLC based fluorescence method; assay type: functional, Cerebral cortex neuron; method in brief: as §2
[12] = molecular target: BDNF/NT-3 growth factors receptor (Homo sapiens) (UniProt Q16620); experiment: Activation of full length isoform of TrkB receptor (unknown origin) expressed in mouse cerebrocortical neuron assessed as increase in neurite length at 30 nM incubated for 24 hrs by DiI dye based microscopic analysis; assay type: cell-based; settings: filed as activator
Method in brief: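 E16 mouse cortical neurons plated at 0.5 × 10^6/well and lipofected 2 h after plating with 0.5 µg gene-of-interest plasmid or empty vector plus 0.25 µg GFP plasmid. 30 nM or vehicle added 3 h after transfection. Neurons imaged at DIV-2.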

[13] = molecular target: RAC-alpha serine/threonine-protein kinase (Mus musculus) (UniProt P31750); experiment: Activation of Akt signalling pathway in Swiss Webster mouse immature cerebrocortical neuron assessed as increase in AKT phosphorylation of Ser473 by measuring fold change at […] incubated for 24 hrs by western blot analysis; assay type: cell-based; settings: filed as activator, dose lower 10.0 µM
RAC-alpha serine/threonine-protein kinase (Mus musculus), sequence (P31750 whole entry): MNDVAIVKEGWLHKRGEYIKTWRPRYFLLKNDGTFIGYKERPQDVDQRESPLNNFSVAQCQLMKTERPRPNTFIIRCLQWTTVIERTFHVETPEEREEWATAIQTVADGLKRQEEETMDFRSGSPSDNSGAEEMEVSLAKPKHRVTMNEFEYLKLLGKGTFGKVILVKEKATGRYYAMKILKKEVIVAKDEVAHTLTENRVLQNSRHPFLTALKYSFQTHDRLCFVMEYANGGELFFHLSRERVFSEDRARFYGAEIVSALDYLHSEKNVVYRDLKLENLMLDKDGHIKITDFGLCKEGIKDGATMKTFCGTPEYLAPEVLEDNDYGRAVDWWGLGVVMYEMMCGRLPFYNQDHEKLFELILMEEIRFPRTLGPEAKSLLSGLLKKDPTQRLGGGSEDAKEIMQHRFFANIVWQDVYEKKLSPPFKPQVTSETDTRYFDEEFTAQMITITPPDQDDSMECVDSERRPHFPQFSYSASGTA

BDNF/NT-3 growth factors receptor (Mus musculus), sequence (P15209 whole entry): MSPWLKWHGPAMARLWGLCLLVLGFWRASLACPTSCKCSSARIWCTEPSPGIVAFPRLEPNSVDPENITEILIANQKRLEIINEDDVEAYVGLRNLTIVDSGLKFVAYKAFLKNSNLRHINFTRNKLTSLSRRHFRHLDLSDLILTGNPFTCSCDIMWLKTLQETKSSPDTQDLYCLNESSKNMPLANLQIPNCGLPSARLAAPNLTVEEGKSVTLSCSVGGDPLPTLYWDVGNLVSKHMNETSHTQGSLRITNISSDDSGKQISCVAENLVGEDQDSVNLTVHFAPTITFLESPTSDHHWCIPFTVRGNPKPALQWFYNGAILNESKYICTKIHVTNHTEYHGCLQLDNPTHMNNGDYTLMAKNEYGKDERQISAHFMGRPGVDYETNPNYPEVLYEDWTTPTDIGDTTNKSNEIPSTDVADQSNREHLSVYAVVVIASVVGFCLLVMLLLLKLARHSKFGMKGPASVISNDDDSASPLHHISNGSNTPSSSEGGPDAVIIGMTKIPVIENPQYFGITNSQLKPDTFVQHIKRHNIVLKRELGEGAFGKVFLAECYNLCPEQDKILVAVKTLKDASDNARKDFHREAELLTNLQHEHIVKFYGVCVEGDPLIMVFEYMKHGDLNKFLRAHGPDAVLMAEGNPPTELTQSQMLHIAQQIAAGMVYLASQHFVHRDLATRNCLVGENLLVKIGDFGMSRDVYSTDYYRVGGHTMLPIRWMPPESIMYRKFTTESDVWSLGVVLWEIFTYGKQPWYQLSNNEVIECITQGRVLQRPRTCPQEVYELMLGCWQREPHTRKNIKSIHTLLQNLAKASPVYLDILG
BDNF/NT-3 growth factors receptor (Homo sapiens), sequence (Q16620 32-822 limits assumed): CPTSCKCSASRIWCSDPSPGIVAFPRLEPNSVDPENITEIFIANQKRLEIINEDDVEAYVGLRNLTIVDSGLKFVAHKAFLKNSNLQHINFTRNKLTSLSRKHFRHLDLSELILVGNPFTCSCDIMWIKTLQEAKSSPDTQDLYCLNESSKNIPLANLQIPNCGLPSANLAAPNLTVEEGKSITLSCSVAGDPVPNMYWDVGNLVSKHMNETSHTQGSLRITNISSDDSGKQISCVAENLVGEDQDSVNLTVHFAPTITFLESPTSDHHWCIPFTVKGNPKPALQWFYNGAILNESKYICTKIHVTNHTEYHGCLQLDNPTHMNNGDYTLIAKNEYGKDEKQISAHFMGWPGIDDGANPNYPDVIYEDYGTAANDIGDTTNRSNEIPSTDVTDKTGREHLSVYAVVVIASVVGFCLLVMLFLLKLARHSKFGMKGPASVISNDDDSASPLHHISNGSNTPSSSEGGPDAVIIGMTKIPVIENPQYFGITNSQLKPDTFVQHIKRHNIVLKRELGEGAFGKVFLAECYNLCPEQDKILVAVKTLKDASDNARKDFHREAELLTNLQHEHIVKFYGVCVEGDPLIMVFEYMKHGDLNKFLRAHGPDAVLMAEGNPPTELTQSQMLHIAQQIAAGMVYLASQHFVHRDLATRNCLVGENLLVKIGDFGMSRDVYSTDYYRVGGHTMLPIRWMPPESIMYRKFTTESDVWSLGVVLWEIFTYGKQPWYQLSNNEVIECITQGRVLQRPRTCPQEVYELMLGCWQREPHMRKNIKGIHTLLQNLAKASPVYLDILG

In the case of `C=C1CC(=O)N[C@@H](C)C(=O)N(C)[C@@H](C(C)C)C(=O)NCC(=O)O[C@@H](/C(C)=C/C(C)=C/C(C)(C)C)[C@@H]1C` [ANTILLATOXIN], the Activity (Cerebral cortex neuron [1]) is reported as “Active”, the Activity (Cerebral cortex neuron [2]) is reported as “Active” and the Activity [3] is reported as 2.32 µM. The Activity [4] was “Active”, the Activity [5] was 1.73 µM and the Activity [6] was 2.07 µM. The EC50 [7] was 450 nM, the Activity (Cerebral cortex neuron [8]) was “Dde” and the Activity (Cerebral cortex neuron [9]) was “Active”. The fold change (FC) [10] was 2, the Activity [11] was 1.81 µM and the Activity [12] was “Active”. For the same compound, the fold change (FC) [13] was 3.
